Data reported in ChEMBL document CHEMBL1765056, “Cytotoxic oleanane-type saponins from Albizia inundata” (J Nat Prod, 2011).
Activity calls are given as the source filed them. The rule behind the calls is not given here.

Assays:
Type in all cases: functional, cell-based
SK-MEL-28 [1] = assay: Cytotoxicity against human SK-MEL-28 cells harboring BRAF […]/PTEN mutation assessed as membrane disintegration by phase contrast microscopy
In short: (§1)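 Cells treated with increasing concentrations of saponins, then examined by phase-contrast microscopy for membrane disintegration.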

[2] = Cytotoxicity against human JMAR cells assessed as cell viability by MTS assay
In short: (§2)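 Pure compounds tested at five concentrations from 50 nM to 20 uM. Readout is MTS viability, with IC50 derived per cell line. JMAR and MDA1986 are head and neck squamous carcinoma lines. B16F10 is a murine melanoma line and SKMEL28 a human melanoma line, both BRAF V600E; SKMEL28 also carries a PTEN mutation.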

JMAR = assay: Cytotoxicity against human JMAR cells assessed as membrane disintegration by phase contrast microscopy; in short: as §1
B16-F10 [3] = assay: Cytotoxicity against mouse B16F10 cells harboring BRAF […] mutation assessed as cell viability by MTS assay; in short: as §2
Homo sapiens = species on record: Homo sapiens; assay: Cytotoxicity against human MDA1986 cells assessed as membrane disintegration by phase contrast microscopy; in short: as §1
B16-F10 [4] = assay: Cytotoxicity against mouse B16F10 cells harboring BRAF […] mutation assessed as membrane disintegration by phase contrast microscopy; in short: as §1
SK-MEL-28 [5] = assay: Cytotoxicity against human SK-MEL-28 cells harboring BRAF […]/PTEN mutation assessed as cell viability by MTS assay; in short: as §2
[6] = Cytotoxicity against human MDA1986 cells assessed as cell viability by MTS assay; in short: as §2

Compound	Activity (SK-MEL-28 [1])	IC50 [2]	Activity (JMAR)	IC50 (B16-F10 [3])	Activity (Homo sapiens)	Activity (B16-F10 [4])	IC50 (SK-MEL-28 [5])	IC50 [6]
CC(=O)N[C@H]1[C@H](O[C@H]2CC[C@]3(C)[C@H]4CC=C5[C@@H]6CC(C)(C)CC[C@]6(C(=O)O)[C@H](O)C[C@@]5(C)[C@]4(C)CC[C@H]3C2(C)C)O[C@H](CO[C@@H]2OC[C@H](O)[C@H](O)[C@H]2O)[C@@H](O)[C@@H]1O	inactive	2.8 µM	inactive	5.1 µM	inactive	inactive	9.2 µM	1.8 µM
CC(=O)N[C@H]1[C@H](O[C@H]2CC[C@]3(C)[C@H]4CC=C5[C@@H]6CC(C)(C)CC[C@]6(C(=O)O)CC[C@@]5(C)[C@]4(C)CC[C@H]3C2(C)C)O[C@H](CO[C@@H]2OC[C@H](O)[C@H](O)[C@H]2O)[C@@H](O)[C@@H]1O	inactive	8.7 µM	inactive	4.7 µM	inactive	inactive	12.4 µM	7.3 µM
CC(=O)N[C@H]1[C@H](O[C@H]2CC[C@]3(C)[C@H]4CC=C5[C@@H]6CC(C)(C)[C@@H]7C[C@]6(C(=O)O7)[C@H](O)C[C@@]5(C)[C@]4(C)CC[C@H]3C2(C)C)O[C@H](CO[C@@H]2OC[C@H](O)[C@H](O)[C@H]2O[C@@H]2OC[C@H](O)[C@H](O)[C@H]2O)[C@@H](O)[C@@H]1O		> 20 µM		> 20 µM			> 20 µM	> 20 µM
CC1(C)CC[C@]2(C(=O)O)[C@H](O)C[C@]3(C)C(=CC[C@@H]4[C@@]5(C)CC[C@H](O[C@@H]6O[C@H](CO[C@@H]7OC[C@H](O)[C@H](O)[C@H]7O[C@@H]7OC[C@H](O)[C@H](O)[C@H]7O)[C@@H](O)[C@H](O)[C@H]6O[C@@H]6O[C@H](CO)[C@@H](O)[C@H](O)[C@H]6O)C(C)(C)[C@@H]5CC[C@]43C)[C@@H]2C1		> 20 µM		> 20 µM			> 20 µM	> 20 µM
CC1(C)CC[C@]2(C(=O)O)CC[C@]3(C)C(=CC[C@@H]4[C@@]5(C)CC[C@H](O[C@@H]6O[C@H](CO)[C@@H](O)[C@H](O)[C@H]6O[C@@H]6O[C@H](CO)[C@@H](O)[C@H](O)[C@H]6O)C(C)(C)[C@@H]5CC[C@]43C)[C@@H]2C1 [ACUTOSIDE A]		> 20 µM		> 20 µM			> 20 µM	> 20 µM
CC1(C)CC[C@]2(C(=O)O)[C@H](O)C[C@]3(C)C(=CC[C@@H]4[C@@]5(C)CC[C@H](O[C@@H]6O[C@H](CO[C@@H]7OC[C@H](O)[C@H](O)[C@H]7O[C@@H]7OC[C@@H](O)[C@H](O)[C@H]7O)[C@@H](O)[C@H](O)[C@H]6O[C@@H]6O[C@H](CO)[C@@H](O)[C@H](O)[C@H]6O)C(C)(C)[C@@H]5CC[C@]43C)[C@@H]2C1		> 20 µM		> 20 µM			> 20 µM	> 20 µM
CC1(C)CC[C@]2(C(=O)O)CC[C@]3(C)C(=CC[C@@H]4[C@@]5(C)CC[C@H](O[C@@H]6O[C@H](CO[C@@H]7OC[C@H](O)[C@H](O)[C@H]7O[C@@H]7OC[C@@H](O)[C@H](O)[C@H]7O)[C@@H](O)[C@H](O)[C@H]6O)C(C)(C)[C@@H]5CC[C@]43C)[C@@H]2C1 [PITHEDULOSIDE C]	inactive	10.1 µM	inactive	6.9 µM	inactive	inactive	8.6 µM	9 µM
CC1(C)CC[C@]2(C(=O)O)CC[C@]3(C)C(=CC[C@@H]4[C@@]5(C)CC[C@H](O[C@@H]6O[C@H](CO[C@@H]7OC[C@H](O)[C@H](O)[C@H]7O[C@@H]7OC[C@H](O)[C@H](O)[C@H]7O)[C@@H](O)[C@H](O)[C@H]6O)C(C)(C)[C@@H]5CC[C@]43C)[C@@H]2C1	inactive	11.5 µM	inactive	6.3 µM	inactive	inactive	8.1 µM	8.2 µM
CC(=O)N[C@H]1[C@H](O[C@H]2CC[C@]3(C)[C@H]4CC=C5[C@@H]6CC(C)(C)[C@@H]7C[C@]6(C(=O)O7)[C@H](O)C[C@@]5(C)[C@]4(C)CC[C@H]3C2(C)C)O[C@H](CO[C@@H]2OC[C@H](O)[C@H](O)[C@H]2O[C@@H]2OC[C@@H](O)[C@H](O)[C@H]2O)[C@@H](O)[C@@H]1O [PROSAPOGENIN 4]		> 20 µM		> 20 µM			> 20 µM	> 20 µM
